Activity calls are given as the source filed them. No cut-off for these calls is given here.
Experiments:
[1] = biological target: Myelin basic protein (Mus musculus) (UniProt P04370); experiment: Binding affinity to corpus collosum myelin in central nervous system of mouse […] by fluorescent microscopy; format: tissue-based; conditions: Corpus callosum
[2] = species on record: Mus musculus; experiment: Selectivity for mouse white matter myelin over gray matter myelin; format: tissue-based
Procedure, shortened: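 Mouse brain sections stained with compound at 100 μM. Fluorescence intensity measured in predefined ROIs: part of the corpus callosum (white matter) and a subcortical gray matter region. White/gray intensity ratio calculated; mean ± SD, n = 3.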

[3] = biological target: Myelin basic protein (Mus musculus) (UniProt P04370); experiment: Binding affinity to sciatic nerve myelin in peripheral nervous system of mouse at 100 uM […] by Black gold II staining
[4] = biological target: Myelin basic protein (Mus musculus) (UniProt P04370); experiment: Binding affinity to cerebellum myelin in central nervous system of mouse […] by fluorescent microscopy
[5] = Half life of the compound in mouse brain; format: ADME, tissue-based
[6] = test system: Mus musculus; experiment: Binding affinity to sciatic nerve myelin in C57BL/6 mouse at 40 mg/kg after 20 mins, iv after 10 mins by fluorescent microscopy; format: functional, organism-based; set-up: dose 40 mg/kg
Procedure, shortened: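 Eight-week C57BL/6 mice dosed 40 mg/kg by tail vein in saline; saline alone as control. At 10 min, mice anesthetized with isoflurane and sciatic nerves surgically exposed and imaged under a dissection fluorescence microscope (LP 590 filter). Nerves imaged again after perfusion.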

[7] = biological target: Myelin basic protein (Mus musculus) (UniProt P04370); experiment: Binding affinity to corpus collosum myelin in myelin deficient shiverer mouse assessed as myelination levels at 100 uM after 20 mins by fluorescent microscopy relative to control; conditions: Corpus callosum
Procedure, shortened: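 Frozen 20 μm brain sections from wild-type C57BL/6 and shiverer (C3Fe.SWV-Mbp^shi/J) mice stained with compound at 100 μM, with anti-MBP immunostaining of the same sections. Pixel intensity in a corpus callosum ROI (midline to below cingulum apex) quantified. Wild-type set to 100, shiverer expressed as percentage. Nonpaired Student's t test.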

[8] = biological target: Myelin basic protein (Mus musculus) (UniProt P04370); experiment: Binding affinity to caudate putamen myelin in mouse by fluorescent microscopy; format: tissue-based
Procedure, shortened: (§1)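 Wild-type mice given 40 mg/kg via tail vein under anesthesia, then perfused transcardially with saline followed by 4% PFA in PBS. Brain sections imaged by fluorescence microscopy (BP470/40 nm filter) for in situ staining in cerebellum, caudate putamen/striatum and temporal cortex. Same sections co-stained with anti-MBP antibody for comparison.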

[9] = Lipophilicity, log P of the compound; format: physicochemical; conditions: octanol/water
[10] = biological target: Myelin basic protein (Mus musculus) (UniProt P04370); experiment: Binding affinity to temporal cortex myelin in mouse by fluorescent microscopy; format: tissue-based; procedure, shortened: as §1

Myelin basic protein (Mus musculus), sequence (P04370 whole entry, the tested form may be a part): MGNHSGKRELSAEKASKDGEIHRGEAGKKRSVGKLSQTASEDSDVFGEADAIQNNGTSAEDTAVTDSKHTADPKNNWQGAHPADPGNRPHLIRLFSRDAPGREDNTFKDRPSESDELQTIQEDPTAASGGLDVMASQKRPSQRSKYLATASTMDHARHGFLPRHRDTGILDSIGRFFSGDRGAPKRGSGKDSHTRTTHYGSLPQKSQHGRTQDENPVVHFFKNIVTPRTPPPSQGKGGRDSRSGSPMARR

Row | Structure (SMILES) | Activity [1] | also measured
1 | Nc1ccc(-c2cc3cc(F)ccc3oc2=O)cc1 | Active | –
2 | CN(C)c1ccc(-c2cc3ccccc3oc2=O)cc1 | Active | white/gray matter fluorescence ratio [2]: 1.34
3 | CC(=O)Oc1ccc2cc(-c3ccc(N(C)C)cc3)c(=O)oc2c1 | Active | white/gray matter fluorescence ratio [2]: 1.35
4 | CCN(CC)c1ccc(-c2ccc3cc(-c4nc5ccccc5n4C)c(=O)oc3c2)cc1 | Active | –
5 | O=c1oc2ccccc2c(O)c1Cc1c(O)c2ccccc2oc1=O | inactive | –
6 | CCN(CC)c1ccc(-c2ccc3cc(-c4nc5ccccc5[nH]4)c(=O)oc3c2)cc1 | Active | –
7 | CCN(CC)c1ccc(-c2ccc3cc(-c4ccc(N)cc4)c(=O)oc3c2)cc1 | Active | –
8 | O=c1ccc2ccccc2o1 | inactive | –
9 | O=c1cc(C(F)(F)F)c2ccc(O)cc2o1 | inactive | –
10 | O=c1cc(O)c2ccccc2o1 | inactive | –
11 | CCN(CC)c1ccc(-c2ccc3cc(-c4nc5ccccc5s4)c(=O)oc3c2)cc1 | Active | –
12 | CN(C)c1ccc(-c2cc3ccc(OCCCF)cc3oc2=O)cc1 | Active | Activity [3]: Active; Activity [4]: Active; half-life [5]: 20 min; Activity [6]: Active; Activity [7]: 12%; white/gray matter fluorescence ratio [2]: 1.54; Activity [8]: Active; logP [9]: 3.82; Activity [10]: Active
13 | Nc1cc2ccccc2oc1=O | inactive | –
14 | Nc1ccc(-c2cc3ccccc3oc2=O)cc1 | Active | white/gray matter fluorescence ratio [2]: 1.39
15 | CN(C)c1ccc(-c2cc3ccc(OCCF)cc3oc2=O)cc1 | Active | white/gray matter fluorescence ratio [2]: 1.52
16 | CN(C)c1ccc(-c2cc3cc(OCCF)ccc3oc2=O)cc1 | Active | white/gray matter fluorescence ratio [2]: 1.33
17 | CCN(CC)c1ccc(-c2ccc3cc(C(=O)c4cccs4)c(=O)oc3c2)cc1 | Active | –
18 | CCN(CC)c1ccc(-c2ccc3cc(-c4ccc([N+](=O)[O-])cc4)c(=O)oc3c2)cc1 | Active | –

Row | Structure (SMILES) | Activity [1] | also measured
19 | CN(C)c1ccc(-c2cc3ccc(O)cc3oc2=O)cc1 | Active | white/gray matter fluorescence ratio [2]: 1.25
20 | CN(C)c1ccc(-c2cc3cc(OCCCF)ccc3oc2=O)cc1 | Active | white/gray matter fluorescence ratio [2]: 1.38
21 | Nc1cc(=O)oc2ccccc12 | inactive | –
22 | CCN(CC)c1ccc(-c2ccc3cc(-c4ccc(CBr)cc4)c(=O)oc3c2)cc1 | Active | –
23 | CN(C)c1ccc(-c2cc3cc(O)ccc3oc2=O)cc1 | Active | white/gray matter fluorescence ratio [2]: 1.48
24 | O=c1oc2cc(O)ccc2cc1-c1ccccc1 | inactive | –
25 | O=c1oc2ccccc2cc1O | inactive | –
26 | O=c1oc2ccccc2cc1-c1ccc([N+](=O)[O-])cc1 | inactive | –
27 | CN(C)c1ccc2c(C(F)(F)F)cc(=O)oc2c1 | inactive | –
28 | Cc1ccc2ccc(=O)oc2c1 | inactive | –
29 | CC(=O)Oc1ccc2oc(=O)c(-c3ccc(N(C)C)cc3)cc2c1 | Active | white/gray matter fluorescence ratio [2]: 1.53
30 | O=c1oc2ccccc2cc1-c1ccccc1 | inactive | –
31 | Cc1cc(=O)oc2ccccc12 | inactive | –
32 | O=c1oc2ccc(F)cc2cc1-c1ccc([N+](=O)[O-])cc1 | inactive | –
33 | COc1ccc2ccc(=O)oc2c1 | inactive | –
34 | CN(C)c1ccc(-c2cc3cc(F)ccc3oc2=O)cc1 | Active | –
35 | Nc1ccc2c(C(F)(F)F)cc(=O)oc2c1 | inactive | –

From ChEMBL document CHEMBL1764985, “Design, synthesis, and evaluation of coumarin-based molecular probes for imaging of myelination” (J Med Chem, 2011)
